FN deposit inh – inhibitors of fibronectin matrix deposition, primary screen, AH1F cells, Alexa488-fibronectin fluorescence, plate reader | AH1F fibroblasts, overnight | 350,000 tested, 0.086% active | AID 743247, 2014 | inhibition, % at 12.6 µM;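 active means mean inhibition across replicates of 30% or more, regardless of how many single replicates reach that level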;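 further: positive control wells lacked labelled fibronectin entirely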
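material = AH1F fibroblast monolayer depositing Alexa488-labelled fibronectin into matrix | amount = 10000 AH1F cells/well | buffer or medium = DMEM plus 2% serum, read in PBS | incubation = 1 h cell adhesion before compound, then overnight fibronectin incubation | detection = fluorescence at 485 nm excitation, 525 nm emission | evaluation = percent inhibition as loss of matrix-bound fibronectin fluorescence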
EWS-Fli block – EWS/Fli-driven NR0B1 reporter inhibitors, primary screen, A673 cells, NR0B1 luciferase, luminescence, MLPCN library | viability-normalised | inhibition, % at 12.6 µM | 350,000 tested, 0.67% active | AID 651661, 2012;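 active means mean inhibition of at least 50% after viability correction, with every replicate also passing that limit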;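 further: firefly luciferase signal divided by Alamar Blue viability fluorescence both relative to DMSO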
FGF22 binding – binders of human FGF22 protein, primary screen, FGF22 synaptogenesis inhibitor project, biophysical, thermal shift, single point | AID 651658, 2012 | recombinant FGF22 thermal shift, SYPRO orange fluorescence; percent of sucrose octasulfate shift, DMSO zero | 340,000 tested, 1.5% active | Fibroblast growth factor 22 (Homo sapiens), Q9HCT0 | activity (Tm shift, normalised), % at 9.99 µM;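 active means mean Tm shift, scaled 0 neutral to 100 positive control, at about 1.3% or above, every replicate too, limit read from the data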
Target sequence (Q9HCT0 whole entry, looked up): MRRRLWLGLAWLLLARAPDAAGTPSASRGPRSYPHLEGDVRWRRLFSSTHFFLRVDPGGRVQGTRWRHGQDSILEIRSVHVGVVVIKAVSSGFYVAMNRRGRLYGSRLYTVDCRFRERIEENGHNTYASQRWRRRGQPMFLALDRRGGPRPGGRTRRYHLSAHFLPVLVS
PGC1a acetyl inh – inhibitors of PGC1a acetylation signal, primary screen, cell-based, U2OS, AlphaScreen, inhibitor mode; AlphaScreen anti-acetyl-lysine; with virally co-expressed GCN5 acetyltransferase; inhibition, % at 15.6 µM; 350,000 tested, 0.17% active; AID 651687, 2012;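 active means every replicate shows inhibition of at least 40%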;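 further: 0% = neutral control wells and 100% = positive control wells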
PAX8 inh HTS – inhibitors of PAX8-driven TPO luciferase reporter, primary screen, RMG-I cells, single concentration; SteadyGlo, 24 h; inhibition, % at 12.6 µM; 360,000 tested, 1.2% active; AID 652154, 2013;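 active means mean replicate inhibition at least 60% with every replicate also reaching 60%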;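 further: luciferase light reporting Pax8 driven TPO promoter activity; plate controls were median of neutral control wells for no effect and mitoxantrone controls for full effect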
HIV Env fusion – inhibitors of HIV-1 Env-driven cell-cell fusion, primary screen, HeLa-JRFL effector, CEM21 target cells, luciferase; inhibition, % at 12.3 µM; 360,000 tested, 1.1% active;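 active means mean replicate inhibition score of at least 50 and every replicate individually at or above 50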;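 further: 0% = plate neutral controls and 100% = maraviroc near 300 nM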
The depositor's hits bear a star; / = not tested or not shown; ! = a repeat was not active; [ ] = remark or other dose. Rows were chosen to be rich in hits. Some 3.1% of all compounds tested hit in one or more screens of this group.

SMILES	FN deposit inh	EWS-Fli block	FGF22 binding	PGC1a acetyl inh	PAX8 inh HTS	HIV Env fusion
Cc1ccc(OCC(=O)Nc2nnc(C3CCCO3)s2)c(Br)c1 (centres undefined)	3	-5	44*	/	-21	-26
Clc1ccc(C[n+]2cc(-c3ccccc3)n3c2CCCCC3)c(Cl)c1	13	36	1	/	81*	17
CCn1c(/C=C/c2c(C)n(CC)c3ccccc23)nc2ccccc2c1=O	-5	-15	0	/	72*	/
O=C(NC(Nc1ncc(S(=O)(=O)c2ccc([N+](=O)[O-])cc2)s1)(C(F)(F)F)C(F)(F)F)c1ccc(Cl)cc1	9	/	/	-13	76*	144*
O=C(C[C@H]1CC[C@H](NC(=O)C2CCOCC2)[C@H](CO)O1)NCc1ccncc1	/	3	/	3	/	/
CCNC(=O)[C@@H]1[C@@H](CO)[C@@H]2Cn3c(ccc(/C=C/c4ccccc4)c3=O)[C@H]1N2	/	0	0	-10	-7	/
CCOc1ccc(OCc2cccc(C(=O)O)c2)cc1	/	88*	0	1	/	/
COc1ccc(NC(=O)N2CCCC2C(=O)NC23CC4CC(CC(C4)C2)C3)cc1 (centres undefined)	4	-1	0	/	1	3
C[C@H](CO)N1C[C@H](C)[C@@H](CN(C)Cc2ccc(C(F)(F)F)cc2)Oc2ccc(NC(=O)Nc3ccc(C(F)(F)F)cc3)cc2CC1=O	/	9	0	1	57	58*[16.7 µM]
CC1=C(C(=O)NC(C)c2ccccc2)C2(CCC(C)CC2)OC1=O (centres undefined)	4	-2	0	-11	8	6
Cc1cccc(NC(=S)NNC(=O)c2ccc(O)cc2O)c1C	-7	6	2.3*	16	-39	3
COCC(=O)N(C)C[C@H]1Oc2ncc(C3=CCCCC3)cc2C(=O)N([C@H](C)CO)C[C@H]1C	/	-10	0	1	/	-10[16.7 µM]
O=C(Cc1ccc(S(=O)(=O)N2CCOCC2)s1)N1CCN(S(=O)(=O)c2ccc(Cl)cc2)CC1	-4	3	0	3	9	70*
Cc1ccc(-n2c(=O)c3ccc(C(=O)NCc4ccco4)cc3n(Cc3ccccc3C#N)c2=O)cc1	2	6	0	/	76*	-4
CCOC(=O)CCS(=O)(=O)c1nc(-c2ccccc2)cc(C(F)(F)F)n1	/	/	/	68*	/	/
S=C(Nc1ccc(Cl)cc1)c1nc2ccccc2[nH]1	5	/	/	5	-122	59*
O=C(COC(=O)C1CCCN1C(=O)C12CC3CC(CC(C3)C1)C2)c1ccc(Br)cc1 (centres undefined)	-15	13	44*	-1	15	17
Cc1oc(-c2ccc(Cl)cc2)nc1CSCC(=O)NC1CCN(Cc2ccccc2)CC1	6	26	0	9	38	12
C/C=C/c1ccc([C@H]2[C@@H](CO)N(C(=O)CC)[C@@H]2CNC(=O)C2CC2)cc1	2	5	0	-9	-11	/
CCCn1c(N)c(N(CCOC)C(=O)/C=C/c2ccc(C(=O)OC)cc2)c(=O)[nH]c1=O	-5	-4	43*	/	6	-12
O=C(Cc1csc(Nc2nc(=S)[nH]c3ccccc23)n1)NCCCN1CCN(c2ccccc2F)CC1	/	44	0	/	65*	25
C[C@H]1CN([C@@H](C)CO)C(=O)c2cc(NC(=O)Nc3cccc4ccccc34)ccc2O[C@H]1CN(C)C(=O)Nc1ccc(C(F)(F)F)cc1	/	2	0	-5	/	/
CCOC(=O)C(C)Oc1ccc(OCc2ccccc2)cc1 (centres undefined)	/	8	0	/	-3	9
Cc1c(NS(=O)(=O)c2ccc(Cl)c(C(=O)OCC(=O)NCc3ccco3)c2)c(=O)n(-c2ccccc2)n1C	6	-15	44*	3	-14	2
COc1ccccc1NC(=O)C1=C(C)NC(=O)NC1c1cccs1 (centres undefined)	-4	-3	0	-9	1	4
SMILES	FN deposit inh	EWS-Fli block	FGF22 binding	PGC1a acetyl inh	PAX8 inh HTS	HIV Env fusion
CCOc1cc(/C=C2/C(=N)N3C(=NC2=O)SN=C3S(=O)(=O)C(C)C)ccc1OC(=O)c1ccco1	-12	5	/	5	-1	0
CO[C@@H]1CN(C)C(=O)c2cc(NC(=O)c3cnccn3)ccc2OC[C@@H](C)N(CC2CC2)C[C@@H]1C	-2	3	0	7	/	/
O=C1C2C3C=CC(CC3)C2C(=O)N1c1ccc(Cl)cc1 (centres undefined)	-5	16	0	-15	-12	0
Cc1cccc(CN(C)C[C@@H]2Oc3ncc(-c4cc5ccccc5o4)cc3C(=O)N([C@H](C)CO)C[C@@H]2C)c1	9	5	0	-11	3	-33[16.7 µM]
C[C@@H]1CCCCO[C@@H](CN(C)CC2CCCCC2)[C@@H](C)CN([C@@H](C)CO)C(=O)c2cc(NS(=O)(=O)c3ccc(Cl)cc3)ccc2O1	/	10	0	-2	34	-9[16.7 µM]
O=C(/C=C/Nc1ccc(Br)cc1F)c1ccco1	2	73*	0	4	-89	-109
C[C@@H]1CN([C@@H](C)CO)C(=O)c2cccc(N(C)C)c2O[C@@H]1CN(C)Cc1ccc(Oc2ccccc2)cc1	-2	-2	0	8	12	0[16.7 µM]
Cc1noc(C)c1S(=O)(=O)Nc1ccc2c(c1)C(=O)N([C@H](C)CO)C[C@@H](C)[C@@H](CN(C)Cc1ccc(C(F)(F)F)cc1)OCCCC[C@H](C)O2	/	/	0	11	86*	25[16.7 µM]
C[C@@H]1CN([C@@H](C)CO)C(=O)c2cc(N(C)C)ccc2O[C@@H](C)CCCCO[C@H]1CN(C)C(=O)C1CCCCC1	/	5	-2	4	-1	6[16.7 µM]
COc1ccccc1NC(=O)N1[C@H](C#N)[C@@H](c2ccccc2)[C@@H]1CO	11	-9	0	-1	-4	/
COc1ccc(OCC(=O)Nc2cc(-c3nn(C)c(=O)c4ccccc34)ccc2OC)cc1	14	/	/	-17	33	86*
O=C1CCCCC1Sc1nnc(-c2ccc3c(c2)OCO3)o1 (centres undefined)	-10	30	43*	4	22	68*
Cc1ccc(S(=O)(=O)CCC(=O)Nc2nc(-c3ccccn3)cs2)cc1	12	19	0	-7	80*	0
COc1ccc(S(=O)(=O)Nc2cccc3c2O[C@H](CN(C)C(=O)Nc2ccc(F)cc2)[C@@H](C)CN([C@@H](C)CO)C3=O)cc1	/	-1	0	-6	/	/
C[C@H](CO)N1C[C@H](C)[C@@H](CN(C)S(=O)(=O)c2ccc(F)cc2)Oc2ccc(NC(=O)Cc3cn(C)c4ccccc34)cc2CC1=O	/	7	0	8	25	-21[16.7 µM]

High-throughput results: PubChem, Broad Institute
